In ChEMBL document CHEMBL3352165 (Eur J Med Chem, 2014):
pIC50: −log10 of the molar value. Calls of active or inactive are those of the source. The rule behind the calls is not given here.

Columns and labels:
[1] = Cmax in Beagle dog at 240 mg/kg, po dosed for 14 days by LC/MS/MS method; type: ADME, organism-based, Canis lupus familiaris; parameters: dose 240 mg/kg, route oral; conditions: in vivo
Method in brief: (§1)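 Beagle dogs (n = 6) dosed by oral gavage at 240 mg/kg daily for 14 consecutive days. Blood taken predose and at 0.25–24 h on days 1 and 14, plasma stored at −20 °C, analysed by validated LC/MS/MS. Half-life and AUC by model-independent methods; Cmax and MRT read from concentration–time data.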

BT-474 [2] = assay: Induction of cell cycle arrest in human BT474 cells assessed as accumulation at G2/M phase at 0.01 uM incubated for 12 hrs by propidium iodide staining based flow cytometry (reference value: 14%); type: functional
[3] = Antitumor activity against human Calu3 cells xenografted in BALB/cA mouse assessed as tumor growth inhibition at 200 mg/kg, po; type: functional; conditions: Calu-3, read-out: TGI
Method in brief: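 Female BALB/cA nude mice, 6–7 weeks old, implanted s.c. on midright side with 2×10^6 Calu-3 cells in 0.2 ml PBS. Grouped at 60–150 mm³ tumour volume (6 per treated group, 12 vehicle). Oral dosing in 0.5% CMC with 0.1% Tween-80. Caliper volume = L×W²×0.5; inhibition = (1 − T/C)×100% on relative tumour volume; weight tracked for 21 d.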

[4] = target: T1, Epidermal growth factor receptor (Homo sapiens, UniProt P00533); assay: Inhibition of HER1 (unknown origin) assessed as reduction in autophosphorylation by ELISA method
MRC5 = assay: cells; conditions: Homo sapiens, MRC5, 72 h
[5] = target: T1, Epidermal growth factor receptor; conditions: A-431, 0.001 to 1 uM
BT-474 [6] = assay: Induction of apoptosis in human BT474 cells at 10 uM incubated for 12 hrs by propidium iodide staining based flow cytometry (reference value: 1%); type: functional
[7] = Tmax in Beagle dog at 240 mg/kg, po administered as single dose measured after 0.25 to 24 hrs post dose by LC/MS/MS method; type: ADME, organism-based, Canis lupus familiaris; parameters: dose 240 mg/kg, route oral; conditions: in vivo
Method in brief: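 Beagle dogs (n = 6), single oral gavage dose of 240 mg/kg. Plasma levels measured by validated LC/MS/MS. Tmax read directly from the concentration-time data.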

[8] = Cmax in Beagle dog at 240 mg/kg, po administered as single dose measured after 0.25 to 24 hrs post dose by LC/MS/MS method; type: ADME, organism-based, Canis lupus familiaris; parameters: dose 240 mg/kg, route oral; conditions: in vivo
Method in brief: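 Single oral gavage of 240 mg/kg to beagle dogs (n = 6). Blood sampled at 0.25–24 h, kept on ice, centrifuged within 1 h (1000 × g, 4 °C, 15 min), plasma stored at −20 °C. Drug quantified by validated LC/MS/MS. AUC0–24 from non-compartmental analysis; Cmax and MRT taken directly from concentration–time data.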

[9] = target: T2, Receptor tyrosine-protein kinase erbB-2 (Homo sapiens, UniProt P04626); conditions: BT-474, 0.001 to 1 uM
[10] = target: T2, Receptor tyrosine-protein kinase erbB-2; conditions: BT-474, 0.001 to 1 uM; remark: listed apart in the source
BT-474 [11] = assay: Induction of apoptosis in human BT474 cells at 1 uM incubated for 12 hrs by propidium iodide staining based flow cytometry (reference value: 1%); type: functional
cells [12] = conditions: Homo sapiens, SK-OV-3, 72 h
Mus musculus [13] = assay: Toxicity in human Calu3 cells xenografted BALB/cA mouse assessed as body weight loss at 100 mg/kg, po measured every other day for 21 days; type: organism-based, Calu-3; parameters: dose 100 mg/kg, route oral; conditions: in vivo, 504 h
Method in brief: (§2)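 Female BALB/cA nude mice, 6–7 weeks old, implanted s.c. on the mid-right flank with 2×10^6 Calu-3 cells in 0.2 ml PBS. At 60–150 mm³ tumour volume, mice randomised into six per treatment group (twelve vehicle controls). Oral dosing in 0.5% CMC aqueous solution with 0.1% Tween-80. Body weight recorded every other day for 21 d.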

[14] = Elimination half life in Beagle dog at 240 mg/kg, po dosed for 14 days by LC/MS/MS method; type: ADME, organism-based, Canis lupus familiaris; parameters: dose 240 mg/kg, route oral; conditions: in vivo, read-out: beta t1/2 (converted); method in brief: as §1
BT-474 [15] = assay: Induction of cell cycle arrest in human BT474 cells assessed as accumulation at G1 phase at 0.1 uM incubated for 12 hrs by propidium iodide staining based flow cytometry (reference value: 67%); type: functional
BT-474 [16] = assay: Induction of cell cycle arrest in human BT474 cells assessed as accumulation at G2/M phase at 1 uM incubated for 12 hrs by propidium iodide staining based flow cytometry (reference value: 14%); type: functional
[17] = target: T2, Receptor tyrosine-protein kinase erbB-2; assay: Inhibition of HER2 (unknown origin) assessed as reduction in autophosphorylation by ELISA method
Method in brief: (§3)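 Phosphotyrosine ELISA with purified kinase (20 ng) and 5 µM ATP in buffer (50 mM HEPES pH 7.4, 20 mM MgCl2, 0.1 mM MnCl2, 0.2 mM Na3VO4, 1 mM DTT), 1 h at 37 °C, DMSO ≤1%. Detection by PY99 antibody, then HRP anti-mouse IgG with o-phenylenediamine, A490. IC50 by Logit from at least three independent tests.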

cells [18] = conditions: Homo sapiens, Calu-3, 72 h
BT-474 [19] = assay: Induction of cell cycle arrest in human BT474 cells assessed as accumulation at G2/M phase at 0.1 uM incubated for 12 hrs by propidium iodide staining based flow cytometry (reference value: 14%); type: functional
[20] = AUC (0 to 24 hrs) in Beagle dog at 240 mg/kg, po dosed for 14 days by LC/MS/MS method; type: ADME, organism-based, Canis lupus familiaris; parameters: time < 24 hr, dose 240 mg/kg, route oral; conditions: plasma; method in brief: as §1
[21] = target: T3, Platelet-derived growth factor receptor beta (Homo sapiens, UniProt P09619); assay: Inhibition of PDGFRbeta (unknown origin) by ELISA method; method in brief: as §3
[22] = target: T2, Receptor tyrosine-protein kinase erbB-2; conditions: BT-474, 0.001 to 1 uM; remark: listed apart in the source
[23] = target: T3, Platelet-derived growth factor receptor beta; conditions: U-87MG ATCC, 0.001 to 1 uM
MDA-MB-231 = assay: cells; conditions: Homo sapiens, MDA-MB-231, 72 h
BT-474 [24] = assay: Induction of cell cycle arrest in human BT474 cells assessed as accumulation at G1 phase at 10 uM incubated for 12 hrs by propidium iodide staining based flow cytometry (reference value: 67%); type: functional
[25] = target: Vascular endothelial growth factor receptor 2 (Homo sapiens, UniProt P35968); assay: Inhibition of KDR (unknown origin) by ELISA method; method in brief: as §3
Mus musculus [26] = assay: Toxicity in human Calu3 cells xenografted BALB/cA mouse assessed as body weight loss at 200 mg/kg, po measured every other day for 21 days; type: organism-based, Calu-3; parameters: dose 200 mg/kg, route oral; conditions: in vivo, 504 h; method in brief: as §2

T2 sequence (P04626 whole entry): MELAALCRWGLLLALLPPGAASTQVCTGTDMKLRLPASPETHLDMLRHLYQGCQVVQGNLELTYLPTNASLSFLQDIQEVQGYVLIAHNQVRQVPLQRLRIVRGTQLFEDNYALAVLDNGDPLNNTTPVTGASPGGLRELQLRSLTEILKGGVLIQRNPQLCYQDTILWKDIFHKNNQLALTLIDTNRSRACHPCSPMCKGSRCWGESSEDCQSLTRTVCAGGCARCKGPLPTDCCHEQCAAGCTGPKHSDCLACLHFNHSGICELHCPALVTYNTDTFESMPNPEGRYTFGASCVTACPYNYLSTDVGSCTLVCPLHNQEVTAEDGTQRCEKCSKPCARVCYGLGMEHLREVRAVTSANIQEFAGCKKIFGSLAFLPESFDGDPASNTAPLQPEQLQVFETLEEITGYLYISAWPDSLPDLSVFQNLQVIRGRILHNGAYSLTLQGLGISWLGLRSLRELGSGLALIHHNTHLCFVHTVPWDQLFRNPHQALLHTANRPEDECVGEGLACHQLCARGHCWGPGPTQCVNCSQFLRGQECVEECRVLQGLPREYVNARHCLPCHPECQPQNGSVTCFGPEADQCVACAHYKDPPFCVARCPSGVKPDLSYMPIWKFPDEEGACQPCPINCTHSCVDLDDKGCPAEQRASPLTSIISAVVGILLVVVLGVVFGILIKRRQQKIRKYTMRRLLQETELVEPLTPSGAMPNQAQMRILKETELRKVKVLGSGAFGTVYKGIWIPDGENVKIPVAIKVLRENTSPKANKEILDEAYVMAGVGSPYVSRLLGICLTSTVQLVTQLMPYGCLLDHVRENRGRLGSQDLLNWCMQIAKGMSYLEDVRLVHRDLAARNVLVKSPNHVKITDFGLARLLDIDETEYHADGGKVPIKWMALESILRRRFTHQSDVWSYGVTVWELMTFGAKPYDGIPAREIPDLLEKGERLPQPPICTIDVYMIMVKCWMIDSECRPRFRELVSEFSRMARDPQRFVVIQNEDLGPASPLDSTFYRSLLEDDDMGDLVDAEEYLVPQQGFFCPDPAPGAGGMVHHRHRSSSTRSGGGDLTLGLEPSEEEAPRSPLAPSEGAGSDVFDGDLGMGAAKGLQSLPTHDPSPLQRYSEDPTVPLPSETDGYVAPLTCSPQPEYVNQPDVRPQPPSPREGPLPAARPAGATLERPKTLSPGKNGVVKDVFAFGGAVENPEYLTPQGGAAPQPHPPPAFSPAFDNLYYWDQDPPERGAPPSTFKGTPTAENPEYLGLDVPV
T1 sequence (P00533 whole entry): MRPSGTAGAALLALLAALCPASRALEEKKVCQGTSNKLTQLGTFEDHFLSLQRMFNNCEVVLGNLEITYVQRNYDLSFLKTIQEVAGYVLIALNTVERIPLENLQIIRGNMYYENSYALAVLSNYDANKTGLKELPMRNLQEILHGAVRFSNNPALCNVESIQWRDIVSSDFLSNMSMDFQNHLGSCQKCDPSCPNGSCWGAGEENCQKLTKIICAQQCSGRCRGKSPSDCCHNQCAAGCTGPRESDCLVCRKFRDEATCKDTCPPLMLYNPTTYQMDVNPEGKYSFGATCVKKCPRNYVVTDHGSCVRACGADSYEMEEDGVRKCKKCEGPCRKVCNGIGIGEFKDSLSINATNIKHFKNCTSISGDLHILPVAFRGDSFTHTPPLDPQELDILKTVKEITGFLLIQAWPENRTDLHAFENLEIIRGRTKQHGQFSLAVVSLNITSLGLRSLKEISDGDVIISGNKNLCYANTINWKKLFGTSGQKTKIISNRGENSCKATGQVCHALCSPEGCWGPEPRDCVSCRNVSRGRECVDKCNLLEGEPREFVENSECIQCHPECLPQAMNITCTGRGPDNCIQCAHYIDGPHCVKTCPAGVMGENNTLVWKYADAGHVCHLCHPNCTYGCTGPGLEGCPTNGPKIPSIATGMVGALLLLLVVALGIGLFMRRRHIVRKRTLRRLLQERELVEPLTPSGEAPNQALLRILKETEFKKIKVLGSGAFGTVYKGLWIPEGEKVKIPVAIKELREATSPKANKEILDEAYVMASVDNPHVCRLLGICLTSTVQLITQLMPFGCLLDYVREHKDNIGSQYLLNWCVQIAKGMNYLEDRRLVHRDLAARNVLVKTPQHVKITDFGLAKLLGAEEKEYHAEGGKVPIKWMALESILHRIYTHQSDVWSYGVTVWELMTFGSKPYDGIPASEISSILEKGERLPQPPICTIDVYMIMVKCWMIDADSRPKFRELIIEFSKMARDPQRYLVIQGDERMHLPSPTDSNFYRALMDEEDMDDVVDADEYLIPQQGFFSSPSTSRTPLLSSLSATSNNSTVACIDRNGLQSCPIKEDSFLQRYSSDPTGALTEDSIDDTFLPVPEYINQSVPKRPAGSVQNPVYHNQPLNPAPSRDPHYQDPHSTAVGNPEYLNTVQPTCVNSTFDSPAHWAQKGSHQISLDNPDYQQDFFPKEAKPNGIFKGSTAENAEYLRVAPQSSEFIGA
T3 sequence (P09619 whole entry): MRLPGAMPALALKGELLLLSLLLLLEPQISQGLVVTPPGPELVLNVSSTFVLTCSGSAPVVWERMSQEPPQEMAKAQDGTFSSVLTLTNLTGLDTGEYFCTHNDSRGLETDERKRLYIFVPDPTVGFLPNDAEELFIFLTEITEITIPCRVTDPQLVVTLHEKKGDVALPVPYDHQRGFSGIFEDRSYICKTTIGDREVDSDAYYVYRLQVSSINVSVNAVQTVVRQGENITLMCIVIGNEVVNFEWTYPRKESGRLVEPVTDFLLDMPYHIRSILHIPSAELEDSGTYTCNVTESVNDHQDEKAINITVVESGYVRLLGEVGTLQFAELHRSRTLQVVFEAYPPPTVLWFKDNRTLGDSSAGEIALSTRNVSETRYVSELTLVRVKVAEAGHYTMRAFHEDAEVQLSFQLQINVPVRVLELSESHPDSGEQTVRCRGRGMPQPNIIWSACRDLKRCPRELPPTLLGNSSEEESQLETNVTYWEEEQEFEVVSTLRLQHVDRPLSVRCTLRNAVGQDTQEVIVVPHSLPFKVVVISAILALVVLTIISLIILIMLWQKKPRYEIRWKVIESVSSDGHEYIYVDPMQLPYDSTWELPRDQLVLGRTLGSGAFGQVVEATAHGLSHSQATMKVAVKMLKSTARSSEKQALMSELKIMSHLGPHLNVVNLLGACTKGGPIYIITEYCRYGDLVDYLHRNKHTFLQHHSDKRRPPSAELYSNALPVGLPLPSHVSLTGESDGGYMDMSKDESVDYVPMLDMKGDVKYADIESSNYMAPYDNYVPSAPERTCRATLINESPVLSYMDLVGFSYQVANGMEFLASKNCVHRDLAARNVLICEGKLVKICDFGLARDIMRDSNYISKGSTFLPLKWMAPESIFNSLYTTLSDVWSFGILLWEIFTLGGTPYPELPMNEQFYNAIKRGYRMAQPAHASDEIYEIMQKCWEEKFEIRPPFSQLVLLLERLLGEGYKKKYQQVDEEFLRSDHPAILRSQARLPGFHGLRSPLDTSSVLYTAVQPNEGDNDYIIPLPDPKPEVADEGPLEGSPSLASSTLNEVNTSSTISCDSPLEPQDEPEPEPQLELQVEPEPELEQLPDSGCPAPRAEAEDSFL
Sequence of Vascular endothelial growth factor receptor 2 (P35968 whole entry): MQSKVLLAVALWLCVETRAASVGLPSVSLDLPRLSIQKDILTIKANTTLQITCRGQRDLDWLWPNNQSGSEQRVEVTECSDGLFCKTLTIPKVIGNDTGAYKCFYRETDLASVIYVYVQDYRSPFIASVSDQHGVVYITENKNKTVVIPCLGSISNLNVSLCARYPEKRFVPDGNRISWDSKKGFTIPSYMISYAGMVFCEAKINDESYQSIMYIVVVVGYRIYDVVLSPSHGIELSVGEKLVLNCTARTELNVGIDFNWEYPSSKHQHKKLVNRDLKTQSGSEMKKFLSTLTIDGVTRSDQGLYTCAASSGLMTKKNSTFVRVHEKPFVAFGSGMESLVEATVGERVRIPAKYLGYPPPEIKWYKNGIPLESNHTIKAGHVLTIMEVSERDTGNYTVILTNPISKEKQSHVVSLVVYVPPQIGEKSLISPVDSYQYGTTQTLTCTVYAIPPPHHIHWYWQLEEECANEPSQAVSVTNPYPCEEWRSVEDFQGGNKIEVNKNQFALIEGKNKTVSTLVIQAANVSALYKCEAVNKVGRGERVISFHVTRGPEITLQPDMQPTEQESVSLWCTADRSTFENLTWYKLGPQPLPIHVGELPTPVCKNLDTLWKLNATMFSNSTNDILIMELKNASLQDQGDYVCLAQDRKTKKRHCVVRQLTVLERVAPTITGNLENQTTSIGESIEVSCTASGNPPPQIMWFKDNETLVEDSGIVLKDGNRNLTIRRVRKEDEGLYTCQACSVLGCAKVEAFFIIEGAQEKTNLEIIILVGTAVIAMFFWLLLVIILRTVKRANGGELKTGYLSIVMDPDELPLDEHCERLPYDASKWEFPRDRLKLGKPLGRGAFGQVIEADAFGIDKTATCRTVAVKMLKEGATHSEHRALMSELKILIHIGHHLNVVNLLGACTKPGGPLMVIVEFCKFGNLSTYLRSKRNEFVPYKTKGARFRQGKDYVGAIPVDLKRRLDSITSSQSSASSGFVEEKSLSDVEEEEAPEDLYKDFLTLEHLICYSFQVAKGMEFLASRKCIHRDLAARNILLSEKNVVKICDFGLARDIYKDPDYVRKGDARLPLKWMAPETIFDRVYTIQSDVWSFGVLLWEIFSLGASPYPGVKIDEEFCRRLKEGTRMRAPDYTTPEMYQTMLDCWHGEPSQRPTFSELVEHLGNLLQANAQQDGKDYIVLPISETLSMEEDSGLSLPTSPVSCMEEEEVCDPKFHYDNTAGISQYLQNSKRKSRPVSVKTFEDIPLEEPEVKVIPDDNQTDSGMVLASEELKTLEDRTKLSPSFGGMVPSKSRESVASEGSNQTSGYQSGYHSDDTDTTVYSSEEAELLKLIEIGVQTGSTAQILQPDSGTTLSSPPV

Work on CN(C)[C@H](CS(C)(=O)=O)c1ccc(-c2ccc3ncnc(Nc4ccc(OCc5cccc(F)c5)c(Cl)c4)c3c2)o1 yielded a Cmax [1] of 2900 ng/mL, an Activity (BT-474 [2]) of 14% and an inhibition in vivo at 200 mg/kg [3] of 83%. For the same molecule, the pIC50 [4] was 8.39, the pIC50 (MRC5) was < 4.00 and the inhibition [5] was “Dose-dependent effect”. It also gave an Activity (BT-474 [6]) of 11%, a Tmax [7] of 4 h and a Cmax [8] of 3100 ng/mL. For the same molecule, the inhibition [9] was “Dose-dependent effect”, the inhibition [10] was “Dose-dependent effect” and the Activity (BT-474 [11]) was 5%. For the same molecule, the pIC50 (cells [12]) was 6.36, the Activity (Mus musculus [13]) was “Non-toxic” and the half-life [14] was 288 min. The Activity (BT-474 [15]) was 84%, the Activity (BT-474 [16]) was 12% and the pIC50 [17] was 9.30. It also gave a pIC50 (cells [18]) of 6.64, an Activity (BT-474 [19]) of 11% and an AUC at 24 h [20] of 29800 ng·h/mL. The pIC50 [21] was < 3.70, the inhibition [22] was “Dose-dependent effect” and the inhibition [23] was “inactive”. For the same molecule, the pIC50 (MDA-MB-231) was 4.02, the Activity (BT-474 [24]) was 80% and the pIC50 [25] was < 3.70. For the same molecule, the Activity (Mus musculus [26]) was “Non-toxic”.
